# In ChEMBL document CHEMBL3085625, “Synthesis, biological evaluation and molecular modeling studies of some novel thiazolidinediones with triazole ring” (Eur J Med Chem, 2013):
# Tests used:
# [1] = test system: MCF7; assay: Cytotoxicity against human MCF7 cells after 24 hrs by MTT assay; format: functional, cell-based; details: MCF7, 24 h
# Method in brief: (§1)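 MTT read-out: viable-cell mitochondrial dehydrogenase reduces tetrazolium to formazan, which is dissolved in DMSO and read at 570 nm. IC50 reported in μg/ml. Doxorubicin serves as positive control.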
# [2] = test system: HepG2; assay: Cytotoxicity against human HepG2 cells after 24 hrs by MTT assay; format: functional, cell-based; details: HepG2, 24 h; method in brief: as §1
# [3] = Inhibition of alpha-glucosidase (unknown origin) using p-nitrophenyl-alpha-D-glucopyranoside as substrate assessed as p-nitrophenol formation incubated for 5 mins prior to substrate addition measured after 5 mins by spectrophotometry
# Method in brief: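 Test samples (5 mg/mL DMSO stock) in 100 mM phosphate buffer pH 6.8 preincubated 5 min with yeast α-glucosidase (0.76 U/mL) or crude rat intestinal enzyme (supernatant of sonicated acetone powder in saline, centrifuged). Then 5 mM p-nitrophenyl-α-D-glucopyranoside added; p-nitrophenol read at 405 nm after 5 min. Sample blanks without substrate; DMSO controls. Inhibition = (1−B/A)×100. Triplicate; IC50 by regression of mean inhibition.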
# [4] = Cytotoxicity against human IMR32 cells after 24 hrs by MTT assay; format: functional, cell-based; details: IMR-32, 24 h; method in brief: as §1
IC50 [3] [µg/mL],Structure (SMILES),IC50 [1] [µg/mL],IC50 [2] [µg/mL],IC50 [4] [µg/mL]
> 100,O=C1S/C(=C\c2ccc3c(c2)OCO3)C(=O)N1Cc1cn(-c2ccc(F)cc2)nn1,96.2,> 100,> 100
> 100,CCCCCCn1cc(CN2C(=O)S/C(=C\c3ccc4c(c3)OCO4)C2=O)nn1,43,67,77.6
0.3,O=C1S/C(=C\c2ccc3c(c2)OCO3)C(=O)N1Cc1cn(CCc2ccccc2)nn1,30,31,52.6
40,O=C1S/C(=C\c2ccc3c(c2)OCO3)C(=O)N1Cc1cn(-c2ccccc2Cl)nn1,87,> 100,> 100
> 100,O=C1S/C(=C\c2ccc3c(c2)OCO3)C(=O)N1Cc1cn(-c2ccc(F)c(F)c2)nn1,> 100,> 100,> 100
75.5,Cc1ccc(-n2cc(CN3C(=O)S/C(=C\c4ccc5c(c4)OCO5)C3=O)nn2)cc1,> 100,> 100,> 100
33.6,O=C1S/C(=C\c2ccc3c(c2)OCO3)C(=O)N1Cc1cn(-c2ccc(Cl)cc2)nn1,> 100,> 100,> 100

# The remaining lines, values behind:
Structure (SMILES),IC50 [3] [µg/mL],IC50 [1] [µg/mL],IC50 [2] [µg/mL],IC50 [4] [µg/mL]
C[C@H]1O[C@H](O[C@H]2[C@H](O)[C@@H](O)[C@@H](O[C@H]3[C@H](O)[C@@H](O)C(O)O[C@@H]3CO)O[C@@H]2CO)[C@H](O)[C@@H](O)[C@@H]1N[C@H]1C=C(CO)[C@@H](O)[C@H](O)[C@H]1O (some centres not stated) [ACARBOSE],12.5,–,–,–
CC(C)c1ccc(-n2cc(CN3C(=O)S/C(=C\c4ccc5c(c4)OCO5)C3=O)nn2)cc1,0.3,78,66,97.5
COc1ccc(C)cc1-n1cc(CN2C(=O)S/C(=C\c3ccc4c(c3)OCO4)C2=O)nn1,> 100,34,45,52.6
O=C1S/C(=C\c2ccc3c(c2)OCO3)C(=O)N1Cc1cn(-c2ccc(Cl)c(F)c2)nn1,> 100,> 100,> 100,> 100
COc1cccc2c1C(=O)c1c(O)c3c(c(O)c1C2=O)C[C@@](O)(C(=O)CO)C[C@@H]3O[C@H]1C[C@H](N)[C@H](O)[C@H](C)O1 [DOXORUBICIN],–,–,0.6,0.8
O=C1S/C(=C\c2ccc3c(c2)OCO3)C(=O)N1Cc1cn(-c2ccccc2[N+](=O)[O-])nn1,0.1,> 100,> 100,> 100
